According to ChEMBL document CHEMBL1131592, “DNA-Directed alkylating agents. 7. Synthesis, DNA interaction, and antitumor activity of bis(hydroxymethyl)- and bis(carbamate)-substituted pyrrolizines and imidazoles” (J Med Chem, 1998):

Legend:
P388 = assay: Compound was evaluated for reduction in P388 (type I DNA) cell numbers to 50% of control values after a 72 hour exposure.; format: functional, cell-based; conditions: Mus musculus, P388, 72 h
How it was run: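 P388 murine leukemia cells, log-phase cultures; drug present throughout 72 h growth period. IC50 = nominal drug concentration reducing cell density to 50% of control; eight control wells per plate. Averages of at least two (table footnote: three) independent determinations.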

Nucleic Acid = assay: Rate constants (1/s x 10e4) for loss of compound when incubated with calf thymus DNA in SHE buffer (pH 7.0) at 37 degree Centigrade, as determined by HPLC; format: nucleic-acid assay; conditions: Bos taurus
How it was run: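 Aliquots extracted into 1-butanol with NaOAc; unreacted drug quantified by C-18 reverse-phase HPLC, 254 nm. kobs (hydrolysis plus alkylation) from ln(peak area) vs time fit.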

Row | IC50 (P388) [µM] | k obs (Nucleic Acid) [s⁻¹] | SMILES
1 | 0.11 | 0.000186 | O=C(Nc1ccc(CCCc2c(CO)c(CO)c3n2CCC3)cc1)c1ccc(Nc2ccnc3ccccc23)cc1
2 | 12 | – | OCc1ncn(CCCc2ccc(Nc3c4ccccc4nc4ccccc34)cc2)c1CO
3 | 1.3 | 0.000187 | OCc1c(CO)c2n(c1CCCc1ccc(Nc3c4ccccc4nc4ccccc34)cc1)CCC2
4 | > 20 | – | CSc1nc(CO)c(CO)n1CCCc1ccc(NC(=O)c2ccc(Nc3ccnc4ccccc34)cc2)cc1
5 | 16 | – | CNC(=O)OCc1ncn(CCCc2ccc(Nc3c4ccccc4nc4ccccc34)cc2)c1COC(=O)NC
6 | 1.3 | – | CSc1nc(CO)c(CO)n1CCCc1ccc(Nc2c3ccccc3nc3ccccc23)cc1
7 | > 20 | – | O=C(Nc1ccc(CCCn2cnc(CO)c2CO)cc1)c1ccc(Nc2ccnc3ccccc23)cc1
8 | 0.03 | 0.000158 | O=C(Nc1ccc(CCc2c(CO)c(CO)c3n2CCC3)cc1)c1ccc(Nc2ccnc3ccccc23)cc1
9 | > 20 | 0.000134 | CNC(=O)OCc1nc(SC)n(C)c1COC(=O)NC
10 | > 20 | – | CNC(=O)OCc1ncn(CCCc2ccc(NC(=O)c3ccc(Nc4ccnc5ccccc45)cc3)cc2)c1COC(=O)NC
11 | 11 | 8.8e-05 | CNC(=O)OCc1nc(SC)n(CCCc2ccc(NC(=O)c3ccc(Nc4ccnc5ccccc45)cc3)cc2)c1COC(=O)NC
12 | 0.8 | 0.000161 | CNC(=O)OCc1nc(SC)n(CCCc2ccc(Nc3c4ccccc4nc4ccccc34)cc2)c1COC(=O)NC
